According to ChEMBL document CHEMBL4732039, “Introduction of a cyano group at the 2-position of an (R,S)-3-hydroxy-2-(phosphonomethoxy)propyl (HPMP) derivative of thymine elicits selective anti-HBV activity” (RSC Med Chem, 2021):

Columns and labels:
Human betaherpesvirus 5 [1] = experiment: Antiviral activity against HCMV AD169 infected in human embryonic lung cells; type: functional, cell-based; details: Human betaherpesvirus 5, AD169, Lung
Human betaherpesvirus 5 [2] = experiment: Antiviral activity against HCMV AD169 infected in human HFF cells assessed as reduction in virus-induced cytopathic effect incubated for 14 days by cell-titer glo assay; type: functional, cell-based; details: Human betaherpesvirus 5, AD169, HFF, 336 h; for EC90: time 14 day
[3] = Cytotoxicity against human HFF cells assessed as reduction in cell viability incubated for 14 days by cell titer glo assay; type: cell-based; details: time 14 day
[4] = Selectivity index, ratio of CC50 for human HFF cells to EC50 for antiviral activity against HCMV AD169
Human alphaherpesvirus 3 = experiment: Antiviral activity against VZV infected in human HFF cells assessed as reduction in virus-induced cytopathic effect incubated for 14 days by cell-titer glo assay; type: functional, organism-based; details: Human alphaherpesvirus 3, HFF, 336 h; for EC90: time 14 day
[5] = Selectivity index, ratio of CC50 of human HFF cells to EC50 of antiviral activity against VZV; type: toxicity; details: read-out: Ratio CC50/EC50
Hepatitis B virus = experiment: Antiviral activity against HBV infected in human HepG2.2.2.15 cells assessed as inhibition of viral replication preincubated for 3 days followed by media replenishment with fresh drug and further incubated for 3 days by qPCR analysis; type: functional, organism-based; details: for EC50: HepG2 2.2.15; for EC90: HepG2 2.2.15, 144 h, time 6 day
Outline: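 HepG2 2.2.15 human hepatoblastoma cells, carrying two copies of wild-type HBV (strain ayw) genome and constitutively producing virus. Extracellular HBV DNA copy number from released virions quantified by real-time TaqMan qPCR. […] Lamivudine (3TC) was the positive control.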

[6] = Cytotoxicity against human HepG2.2.2.15 cells assessed as reduction in cell viability incubated for 6 days by cell titer glo assay; type: cell-based; details: time 6 day
[7] = Selectivity index, ratio of CC50 of human HepG2.2.2.15 cells to EC50 of antiviral activity against HBV infected in human HepG2.2.2.15 cells; type: toxicity, cell-based; details: read-out: Ratio CC50/EC50
[8] = test system: Human immunodeficiency virus 1; experiment: Antiviral activity against HIV-1 3B infected in human MT4 cells assessed as reduction in virus-induced cytopathic effect measured after 5 days by MTT assay; type: functional, organism-based
Outline: (§1)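 MT-4 cells infected with wild-type HIV-1 IIIB or HIV-2 ROD. Protection read out by MTT assay. Cytotoxicity was assessed in parallel in uninfected MT-4 cells.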

[9] = test system: Human immunodeficiency virus 2; experiment: Antiviral activity against HIV-2 ROD infected in human MT4 cells assessed as reduction in virus-induced cytopathic effect measured after 5 days by MTT assay; type: functional, organism-based; outline: as §1

| Structure (SMILES) | EC50 (Human betaherpesvirus 5 [1]) | EC50 (Human betaherpesvirus 5 [2]) | EC90 (Human betaherpesvirus 5 [2]) | CC50 at 336 h [3] | Ratio CC50/EC50 [4] | EC50 (Human alphaherpesvirus 3) | EC90 (Human alphaherpesvirus 3) | selectivity ratio [5] | EC50 (Hepatitis B virus) | EC90 (Hepatitis B virus) | CC50 at 144 h [6] | selectivity ratio [7] | EC50 ([8]; mt4) | EC50 ([9]; mt4) | EC50 ([8]; Human immunodeficiency virus 1, 3B, MT4, 120 h, read-out: EC50) | EC50 ([9]; Human immunodeficiency virus 2, ROD, MT4, 120 h, read-out: EC50) |
| --- | --- | --- | --- | --- | --- | --- | --- | --- | --- | --- | --- | --- | --- | --- | --- | --- |
| Nc1ncnc2c1ncn2C[C@@H](CO)OCP(=O)(O)O | 1000 nM |  |  |  |  |  |  |  |  |  |  |  |  |  |  |  |
| CCN(CC)CC.N#CC(CO)(Cn1ccc(N)nc1=O)OCP(=O)(O)O (stereo not drawn) |  | > 150000 nM | > 150 µM | > 150 µM | 1 | > 150 µM | > 150 µM | 1 | > 100 µM | > 100 µM | > 100 µM | 1 | Not Active | Not Active |  |  |
| CCN(CC)CC.N#CC(CO)(Cn1cnc2c(N)ncnc21)OCP(=O)(O)O (stereo not drawn) |  | 1100 nM | > 150 µM | > 150 µM | >137 | 106 µM | > 150 µM | 1 | 3.6 µM | 9.9 µM | > 100 µM |  | Not Active | Not Active |  |  |
| CCN(CC)CC.N#CC(CO)(Cn1cnc2c(=O)[nH]c(N)nc21)OCP(=O)(O)O (stereo not drawn) |  | 2000 nM | > 30 µM | 102 µM | 50 | 2.08 µM | > 30 µM | 47 | > 100 µM | > 100 µM | > 100 µM | 1 |  |  | 51 µM | 33.7 µM |
| CCN(CC)CC.Cc1cn(CC(C#N)(CO)OCP(=O)(O)O)c(=O)[nH]c1=O (stereo not drawn) |  | > 150000 nM | > 150 µM | > 150 µM | 1 | > 150 µM | > 150 µM | 1 | 0.33 µM | 0.79 µM | > 100 µM | > 302000 | Not Active | Not Active |  |  |
| CCN(CC)CC.N#CC(CO)(Cn1ccc(=O)[nH]c1=O)OCP(=O)(O)O (stereo not drawn) |  | > 150000 nM | > 150 µM | > 150 µM | 1 | > 150 µM | > 150 µM | 1 | > 100 µM | > 100 µM | > 100 µM | 1 | Not Active | Not Active |  |  |
| Nc1nc2c(ncn2COC(CO)CO)c(=O)[nH]1 [GANCICLOVIR] |  | 900 nM | 74.2 µM | > 150 µM |  |  |  |  |  |  |  |  |  |  |  |  |
